Shown are actives, neighbours in structure and some others; about 3.7% of the full set was active somewhere.
Kir21 block: blocks the mouse Kir2.1 inward-rectifier potassium channel; 0.85% of 310,000 active; P35561; B-score at 10 µM; HEK293-Kir2.1, FluxOR thallium flux fluorescence; hits give low values;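 active = fluorescence ratio B-score at or below minus 3 SD of library scores, with starting-brightness B-score within 2 SD, cut at about -4.2 in these data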;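 also: channel flux triggered by added potassium and thallium sulfate stimulus; B-score of peak minus minimum fluorescence over baseline after thallium stimulus; more negative B-score means stronger Kir2.1 block with less thallium influx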
Target sequence (P35561 whole entry, looked up): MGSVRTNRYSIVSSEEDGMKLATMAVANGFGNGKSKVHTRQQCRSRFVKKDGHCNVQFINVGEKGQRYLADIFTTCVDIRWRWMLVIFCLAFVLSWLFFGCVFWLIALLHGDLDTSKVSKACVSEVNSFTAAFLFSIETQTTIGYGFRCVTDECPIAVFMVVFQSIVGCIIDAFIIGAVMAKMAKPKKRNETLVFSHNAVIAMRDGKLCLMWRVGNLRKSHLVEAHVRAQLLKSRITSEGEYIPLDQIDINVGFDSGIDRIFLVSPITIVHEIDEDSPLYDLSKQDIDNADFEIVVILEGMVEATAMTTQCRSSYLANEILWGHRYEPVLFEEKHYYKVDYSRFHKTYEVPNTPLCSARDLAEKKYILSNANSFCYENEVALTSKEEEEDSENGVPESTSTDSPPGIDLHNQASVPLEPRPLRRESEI
hERG protect: shields human hERG channel from block by proarrhythmic agents | Q12809 | 0.51% of 310,000 active | activation (rescue from dofetilide block), less the hit threshold, % at 10 µM | CHO-hERG, FluxOR thallium flux, dofetilide IC70 present;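 active = activation above the mean of controls blocked by dofetilide plus 5 SD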;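 also: thallium influx through hERG after potassium depolarization seen as dye fluorescence rise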
KCNK9 block: blocks the human KCNK9 two-pore domain potassium channel; Q9NPC2; HEK293 KCNK9, FluxOR thallium flux fluorescence; hits give low values; AID 488922; 1.2% of 310,000 active; B-score at 10 µM;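 active = ratio B-score over 3 SD below the library mean, with starting fluorescence within 5 SD of its mean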;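 also: negative B-score means less thallium flux so channel inhibition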
KCNQ1 block: human KCNQ1 channel inhibition. P51787. CHO-K1 KCNQ1, FluxOR thallium flux fluorescence; hits give high values. B-score at 10 µM. 1.3% of 310,000 active. AID 2642;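 active = compounds whose thallium flux B-score, printed positive for inhibition, exceeds three library SD while starting fluorescence stays within three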;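 also: channel opened by potassium depolarization with thallium stimulus after 20 min compound exposure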
KCNK3 block: human KCNK3 channel inhibition, primary screen; CHO-KCNK3 thallium flux, FluxOR fluorescence; hits give low values; B-score at 10 µM; 0.84% of 340,000 active;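 active = B-score under library mean minus 4 SD, starting fluorescence ratio at most library mean plus 5 SD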;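 also: more negative B-score means stronger inhibition of thallium flux through KCNK3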
KCNQ1 pot: potentiators or activators of human KCNQ1 potassium channel | CHO-K1 KCNQ1, thallium flux FluxOR fluorescence; hits give high values | B-score at 10 µM | 0.35% of 310,000 active | AID 2648;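 active = fluorescence ratio B-score, a plate-corrected score, at least three library SD, with initial intensity B-score within 5 SD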
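System: CHO-K1 cells stably expressing KCNQ1 / Medium: assay buffer for compound exposure, DMSO matched across wells / Reagent: thallium- and potassium-containing depolarizing buffer / Compound: one concentration, matched DMSO / Incubation: 20 min compound pretreatment at room temperature / Measured by: kinetic FluxOR fluorescence, 10 s baseline plus 110 s post-stimulus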
KCNK9 block conf: human KCNK9 inhibitor confirmation; shares compounds with KCNK9 block; HEK293 KCNK9 cells, FluxOR thallium flux fluorescence; inhibition, % at 10 µM; 43% of 4,900 active; AID 492992;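 active = thallium signal inhibited by more than 5 SD of the compound-free buffer control wells, on both duplicate plates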
Kir21 sel: tests whether KCNK9 modulators also affect mouse Kir2.1. shares compounds with KCNK9 block. Kir2.1 cells, FluxOR thallium flux fluorescence. inhibition, % at 10 µM. 4% of 4,900 active;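 active = thallium signal drop more than 5 SD beyond the mean of the no-compound control wells, seen in both duplicate plates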;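 also: signal is fluorescence rise after thallium addition divided by baseline fluorescence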
KCNK9 uninduced: second check of KCNK9 modulator effects in non-induced HEK293 cells. FluxOR thallium flux. shares compounds with KCNK9 block. inhibition, % at 10 µM. 40% of 4,900 active;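 active = thallium signal drop beyond 5 SD of the untreated control mean, on both duplicate plates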
Of the large screens only hits and unclear results are named; the others gave an inactive call (follow-up assays come after a bar, where shown).

CCCc1cc(=O)n2nc(N3CCC(C(=O)N4CCN(c5cccc(OC)c5)CC4)CC3)sc2n1	none
Cc1ccc(/C=N\NC(=O)Cc2noc3ccccc23)cc1	none
Cn1nc(-c2ccccc2F)c2cc(C(=O)Nc3ccc4c(c3)OCCO4)sc21	KCNK9 block -12 | KCNK9 block conf 49% | Kir21 sel inactive | KCNK9 uninduced inactive
Cc1cc(C)cc(C(=O)NC(CC(N)=O)c2ccc(N3CCC(Cc4ccccc4)CC3)c([N+](=O)[O-])c2)c1 (stereo not drawn)	KCNK9 block -13 | KCNK9 block conf 53% | Kir21 sel inactive | KCNK9 uninduced 36%
CCOC(=O)C1(CC2CC2)CCN(Cc2cn[nH]c2-c2ccccc2)CC1	none
CC(Cc1ccccc1)NC(=O)CC(c1ccccc1)c1ccccc1O (stereo not drawn)	none
Cc1ccc(COc2ccsc2-c2n[nH]c(=S)n2C)cc1	none
COc1ccc(NC(=O)NC2CCCCCCC2)cc1	none
O=[N+]([O-])c1cc2c(c(CSc3nnc(Nc4ccccc4)s3)c1)OCOC2	none
CCCn1c(N)c(N(CCOC)C(=O)CSc2ccccc2)c(=O)[nH]c1=O	none (no result: Kir21 block, hERG protect, KCNK9 block, KCNQ1 block, KCNQ1 pot)
CC(=O)N1N=C(c2ccccc2)CC1c1cn(Cc2ccccc2)c2ccccc12 (stereo not drawn)	KCNK9 block -8.4 | KCNK9 block conf 38% | Kir21 sel inactive | KCNK9 uninduced 34%
CCC(C)(C)n1nnnc1C(c1ccc2ncccc2c1)N1CCN(c2nc3ccccc3s2)CC1 (stereo not drawn)	KCNK9 block -15 | KCNK9 block conf 47% | Kir21 sel inactive | KCNK9 uninduced 45%
O=C(O)c1ccccc1NC(=O)C(c1ccccc1)c1ccccc1	none
Clc1ccc(OCc2nc(-c3ccc(Br)o3)no2)cc1	none
COc1cccc(C(=O)N2CCCC(Nc3ccc(C)c(C)c3)C2)c1 (stereo not drawn)	none | KCNK9 block conf inactive | Kir21 sel inactive | KCNK9 uninduced inactive
COc1ccc(/C=C/c2nc3ccccc3n2Cc2ccc(OC)c(OC)c2)cc1	KCNK9 block -8.12 | KCNK9 block conf 58.5% | Kir21 sel inactive | KCNK9 uninduced 33.0%
CC(C)C[C@H]1CN=C(Nc2ccccc2)N1CC1CCC(C)CC1 (stereo partly drawn)	none
Cc1ccc(C(c2nnnn2C2CCCC2)N2c3ccccc3CC2C)cc1 (stereo not drawn)	KCNK9 block -11, KCNQ1 block 7 | KCNK9 block conf 70% | Kir21 sel inactive | KCNK9 uninduced 50%
CC1CCCN(c2nc(N(C)c3ccccc3)nc(N)c2[N+](=O)[O-])C1 (stereo not drawn)	none
COc1ccc(NC2CCCN(C(=O)c3ccc(OC)o3)C2)cc1 (stereo not drawn)	none | KCNK9 block conf inactive | Kir21 sel inactive | KCNK9 uninduced inactive
CCOc1ccc(S(=O)(=O)N(C)c2ccc(OCC(=O)Nc3ccccc3F)cc2)cc1	none (no result: Kir21 block, hERG protect, KCNK9 block, KCNQ1 block, KCNQ1 pot)
CN(C)c1cccc(C(=O)NCC(c2ccco2)N(C)C)c1 (stereo not drawn)	none
COCCSc1ccccc1C(=O)Nc1ccc(Br)cc1	KCNK9 block -13 | KCNK9 block conf 44.5% | Kir21 sel inactive | KCNK9 uninduced 25.0%
CCCCC(=O)NS(=O)(=O)c1ccc(NS(C)(=O)=O)cc1	none
O=C(CSc1n[nH]c(=O)n1Cc1ccccc1)Nc1ccc(N2CCOCC2)cc1	none (no result: Kir21 block, hERG protect, KCNK9 block, KCNQ1 block, KCNQ1 pot)
O=C(CN1C(=O)NC2(CCOc3ccccc32)C1=O)c1ccc(F)c(F)c1 (stereo not drawn)	none
Cc1ccc(SCc2ccc(C(=O)N3CCCC3)cc2)cc1	hERG protect 5.7 | KCNK9 block conf inactive | Kir21 sel inactive | KCNK9 uninduced inactive
Cc1c(CCC(=O)NC2CC2)c(=O)oc2c(C)c(O)ccc12	none
OCC1(CCOc2ccccc2)CCN(Cc2ccncc2)CC1	none
CCN(C(=O)/C=C/c1ccccc1)C1CCCCC1	none | KCNK9 block conf inactive | Kir21 sel inactive | KCNK9 uninduced inactive
CC(Oc1ccc(Cl)cc1)C(=O)Nc1ccc(S(=O)(=O)N2CCOCC2)cc1 (stereo not drawn)	none
Cc1sc2nc(C3CC3)nc(SCC(=O)N3CCc4ccccc4C3)c2c1C	none | KCNK9 block conf inactive | Kir21 sel inactive | KCNK9 uninduced inactive
CCOC(=O)[C@@H]1[C@H]2COc3ccc(Br)cc3[C@@H]2N2C(=O)N(c3ccc(C(F)(F)F)cc3)C(=O)[C@@]12C	KCNK9 block -12.1 | KCNK9 block conf 74.0% | Kir21 sel inactive | KCNK9 uninduced 41.0%
Cc1ccccc1CSc1nnc(-c2cccs2)n1Cc1ccco1	none
CCOCCOC(=O)COC(=O)c1ccccc1NC(=O)c1ccccc1	none | KCNK9 block conf inactive | Kir21 sel inactive | KCNK9 uninduced inactive
O=C(Nc1cccc(Cl)c1)Nc1cccc(C(=O)O)c1	none
CCc1ccc(N2C(=O)C(Cl)=C(Nc3ccc(C(=O)N4CCCC4)cc3)C2=O)cc1	none (no result: Kir21 block, hERG protect, KCNK9 block, KCNQ1 block, KCNQ1 pot)
FC(F)(F)c1nnc(-c2ccccc2)nc1Sc1ccc(Cl)cc1	none | KCNK9 block conf inactive | Kir21 sel inactive | KCNK9 uninduced inactive
CCc1nc2oc3ccccc3c(=O)c2cc1C(=O)OC	none
COc1cc2c(cc1OC)C(C)N(C(=O)c1ccc(Cl)c(S(=O)(=O)N3CCCCC3)c1)CC2 (stereo not drawn)	KCNK9 block -11 | KCNK9 block conf 32% | Kir21 sel inactive | KCNK9 uninduced inactive
Cc1ccc(Cc2nnc3n(-c4ccccc4)nc(C(=O)c4ccccc4)n3c2=O)cc1	none | KCNK9 block conf inactive | Kir21 sel inactive | KCNK9 uninduced inactive
CCCCNC(=O)c1onc(CSc2cc(C)cc(C)c2)c1C(=O)NCCCC	none | KCNK9 block conf inactive | Kir21 sel inactive | KCNK9 uninduced inactive
CSCc1c(C(=O)OCC(=O)NC2CCCCC2)oc2ccccc12	none (no result: Kir21 block, hERG protect, KCNK9 block, KCNQ1 block, KCNQ1 pot)
CCOC(=O)[C@@H]1[C@H]2COc3ccccc3[C@@H]2N2C(=O)N(c3cccc(Cl)c3)C(=O)[C@@]12C	KCNK9 block -12.3 | KCNK9 block conf 56.5% | Kir21 sel inactive | KCNK9 uninduced 35.0%
C=CCC1(CC=C)CCCN1C(=O)c1cc(COc2ccc(F)c(F)c2)on1	KCNQ1 block 10 | KCNK9 block conf inactive | Kir21 sel inactive | KCNK9 uninduced inactive
Cc1[nH]nc2c1C(c1ccco1)C(C#N)=C(N)O2 (stereo not drawn)	none
COc1ccc(NC(=S)N(CCc2c(C)[nH]c3ccc(C)cc23)Cc2cccs2)cc1	KCNK9 block -9.64 | KCNK9 block conf inactive | Kir21 sel inactive | KCNK9 uninduced 29.0%

Assay outcomes from PubChem.
